Test results from ChEMBL document CHEMBL1128519, “Semisynthetic chemical modification of the antifungal lipopeptide echinocandin B (ECB): structure-activity studies of the lipophilic and geometric parameters of polyarylated acyl analogs of ECB” (J Med Chem, 1995).
Converted amounts (≈) assume the structure as drawn. Numbered stars: 1 amine (or outer) side, 2 acyl side, 3 side chain; on linkers, the order of the positions; unused ones are H or OH. Bridge positions count the residues as written; N and C are the ends. Square brackets hold non-standard residues; d marks the D form. Peptide text beside a SMILES is read from it. * marks the point of attachment. pTerphenylCO(4''-OnC5H11) = CCCCCOc1ccc(-c2ccc(-c3ccc(C(=O)*)cc3)cc2)cc1; Orn(4R-OH,5R-OH) = O=C([C@H](C[C@@H](O)[C@@H](O)N[*:3])N[*:1])[*:2]; hTyr(3S-OH,4S-OH) = N[C@H](C(=O)O)[C@H](O)[C@@H](O)c1ccc(O)cc1; Pro(3S-OH,4S-Me) = C[C@H]1CN[C@H](C(=O)O)[C@H]1O; Benzoyl(4-octyloxy) = CCCCCCCCOc1ccc(C(=O)*)cc1; Hyp = O=C(O)[C@@H]1C[C@@H](O)CN1

Assays:
Candida albicans [1] = test: Antifungal activity against Candida albicans; format: functional
In short: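 Broth microdilution, C. albicans A26 (ATCC 62342) grown on Sabouraud dextrose agar at 35 °C; inoculum 1 × 10^5 conidia/mL in antibiotic 3 broth. Compounds dissolved at 1.0 mg/mL in methanol, 2-fold serial dilutions from 80 µg/mL, duplicate. Read after 48 h at 35 °C. MIC = lowest concentration completely inhibiting visible growth.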

Candida albicans [2] = test: In vivo antifungal activity administered intraperitoneally against Candida albicans infections in mice.; format: functional; settings: ip
In short: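 Male ICR mice (18-20 g), X-irradiated with 400 r 24 h before iv tail-vein infection with 2 × 10^6 C. albicans A26 cells in saline. Compounds suspended in β-cyclodextrin, given parenterally at 0, 4, 24 and 48 h post-infection. 10 mice per dose, top dose 10 mg/kg with 2-fold dilutions down to 0.039 mg/kg. 7-day survival; ED50 by Reed-Muench.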

[3] = target: Beta-1,3-glucan synthase (Candida albicans) (UniProt O13428); test: In vitro inhibition of glucan synthase obtained from Candida albicans at a concentration of 10 ug/mL.
Sequence of Beta-1,3-glucan synthase (Candida albicans) (O13428 as listed by the source): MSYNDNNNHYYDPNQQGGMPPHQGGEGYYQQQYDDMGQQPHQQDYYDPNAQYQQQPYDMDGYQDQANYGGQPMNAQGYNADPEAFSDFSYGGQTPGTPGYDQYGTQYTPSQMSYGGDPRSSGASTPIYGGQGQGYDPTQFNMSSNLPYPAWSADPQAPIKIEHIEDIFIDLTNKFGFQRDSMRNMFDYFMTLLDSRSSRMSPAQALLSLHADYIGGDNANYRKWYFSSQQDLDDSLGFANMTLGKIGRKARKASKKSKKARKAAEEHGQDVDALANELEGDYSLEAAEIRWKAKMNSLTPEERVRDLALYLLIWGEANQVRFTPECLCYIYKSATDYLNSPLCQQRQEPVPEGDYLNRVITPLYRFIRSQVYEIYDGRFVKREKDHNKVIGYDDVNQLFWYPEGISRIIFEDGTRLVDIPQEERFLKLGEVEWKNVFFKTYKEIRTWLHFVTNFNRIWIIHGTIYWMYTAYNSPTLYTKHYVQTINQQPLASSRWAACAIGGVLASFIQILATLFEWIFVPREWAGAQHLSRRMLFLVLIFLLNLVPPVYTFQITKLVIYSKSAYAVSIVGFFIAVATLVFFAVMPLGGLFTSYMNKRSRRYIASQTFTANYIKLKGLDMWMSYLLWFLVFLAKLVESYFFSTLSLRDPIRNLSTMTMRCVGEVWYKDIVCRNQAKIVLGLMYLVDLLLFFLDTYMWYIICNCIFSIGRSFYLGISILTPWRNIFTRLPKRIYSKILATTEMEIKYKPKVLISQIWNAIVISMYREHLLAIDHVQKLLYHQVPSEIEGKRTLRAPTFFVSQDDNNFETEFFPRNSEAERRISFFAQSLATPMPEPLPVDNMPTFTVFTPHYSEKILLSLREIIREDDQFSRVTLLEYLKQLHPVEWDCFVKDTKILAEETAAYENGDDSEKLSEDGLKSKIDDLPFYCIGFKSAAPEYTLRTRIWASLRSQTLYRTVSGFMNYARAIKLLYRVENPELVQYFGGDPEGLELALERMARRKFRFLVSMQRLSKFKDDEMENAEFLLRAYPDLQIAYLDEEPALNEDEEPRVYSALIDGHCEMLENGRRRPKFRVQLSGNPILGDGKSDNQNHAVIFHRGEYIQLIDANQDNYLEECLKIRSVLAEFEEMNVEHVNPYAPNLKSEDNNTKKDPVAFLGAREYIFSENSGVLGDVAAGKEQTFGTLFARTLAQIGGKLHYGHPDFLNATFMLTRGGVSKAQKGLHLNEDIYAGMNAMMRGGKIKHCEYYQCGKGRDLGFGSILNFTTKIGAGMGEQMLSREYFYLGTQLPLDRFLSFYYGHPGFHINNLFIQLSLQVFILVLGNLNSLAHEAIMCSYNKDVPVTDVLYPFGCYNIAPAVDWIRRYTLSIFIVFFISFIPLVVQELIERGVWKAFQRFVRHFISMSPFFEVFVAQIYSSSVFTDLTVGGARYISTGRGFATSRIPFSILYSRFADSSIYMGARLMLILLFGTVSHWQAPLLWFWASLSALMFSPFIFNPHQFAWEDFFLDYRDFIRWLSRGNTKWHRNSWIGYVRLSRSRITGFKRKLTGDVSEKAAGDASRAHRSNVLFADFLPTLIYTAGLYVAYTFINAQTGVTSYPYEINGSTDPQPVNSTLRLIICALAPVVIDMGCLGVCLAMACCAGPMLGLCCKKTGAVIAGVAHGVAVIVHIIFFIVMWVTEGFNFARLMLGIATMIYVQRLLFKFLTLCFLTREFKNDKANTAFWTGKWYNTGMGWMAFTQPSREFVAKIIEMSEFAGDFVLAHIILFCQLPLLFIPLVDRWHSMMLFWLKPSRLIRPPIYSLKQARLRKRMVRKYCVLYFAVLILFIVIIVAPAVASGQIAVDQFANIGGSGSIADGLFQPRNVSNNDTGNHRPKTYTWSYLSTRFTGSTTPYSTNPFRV
In short: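 Purified, solubilized β-(1,3)-D-glucan synthase prepared from C. albicans. Percent inhibition measured at 10 µg/mL compound, single determination.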

Candida albicans [4] = test: In vivo antifungal activity administered orally against Candida albicans infections in mice.; format: functional; settings: po
In short: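 X-irradiated (400 r, 24 h prior) male ICR mice infected iv with 2 × 10^6 C. albicans A26 cells. Oral gavage in cremophor (5%)/linoleic acid (8%)/water vehicle, b.i.d. × 4 starting immediately post-infection. 10 mice per dose level. Study ends at day 7; ED50 = dose giving 50% survival, by Reed-Muench.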

| Compound | MIC (Candida albicans [1]) [µg/mL] | ED50 (Candida albicans [2]) [mg/kg] | inhibition [3] [%] | ED50 (Candida albicans [4]) [mg/kg] |
| --- | --- | --- | --- | --- |
| CCCCCOc1ccc(-c2ccc(-c3ccc(C(=O)N[C@H]4C[C@@H](O)[C@@H](O)NC(=O)[C@@H]5[C@@H](O)[C@@H](C)CN5C(=O)[C@H]([C@@H](C)O)NC(=O)[C@H]([C@H](O)[C@@H](O)c5ccc(O)cc5)NC(=O)[C@@H]5C[C@@H](O)CN5C(=O)[C@H]([C@@H](C)O)NC4=O)cc3)cc2)cc1 [ANIDULAFUNGIN] ({pTerphenylCO(4''-OnC5H11)}-[Orn(4R-OH,5R-OH)]T[Hyp][hTyr(3S-OH,4S-OH)]T[Pro(3S-OH,4S-Me)]; lactam 1-C) | 0.005 (≈ 0.00438 µM) | 0.3 | 75 | 7.8 |
| CCCCCCCCOc1ccc(C(=O)N[C@H]2C[C@@H](O)[C@@H](O)NC(=O)[C@@H]3[C@@H](O)[C@@H](C)CN3C(=O)[C@H]([C@@H](C)O)NC(=O)[C@H]([C@H](O)[C@@H](O)c3ccc(O)cc3)NC(=O)[C@@H]3C[C@@H](O)CN3C(=O)[C@H]([C@@H](C)O)NC2=O)cc1 [CILOFUNGIN] ({Benzoyl(4-octyloxy)}-[Orn(4R-OH,5R-OH)]T[Hyp][hTyr(3S-OH,4S-OH)]T[Pro(3S-OH,4S-Me)]; lactam 1-C) | 0.312 (≈ 0.303 µM) | 7.6 | 76 | > 400 |
